Data as given in ChEMBL document CHEMBL4396879, “Conjugation of Short Peptides to Dibenzodiazepinone-Type Muscarinic Acetylcholine Receptor Ligands Determines M2R Selectivity” (J Med Chem, 2019).

Columns and labels:
Type in all cases: cell-based
[1] = biological target: T1, Muscarinic acetylcholine receptor M5 (Homo sapiens, UniProt P08912); experiment: Displacement of [3H]-NMS from human muscarinic M5 receptor expressed in CHO-K9 cells after 3 hrs by microbeta2 scintillation counting method
T1 sequence (P08912 whole entry): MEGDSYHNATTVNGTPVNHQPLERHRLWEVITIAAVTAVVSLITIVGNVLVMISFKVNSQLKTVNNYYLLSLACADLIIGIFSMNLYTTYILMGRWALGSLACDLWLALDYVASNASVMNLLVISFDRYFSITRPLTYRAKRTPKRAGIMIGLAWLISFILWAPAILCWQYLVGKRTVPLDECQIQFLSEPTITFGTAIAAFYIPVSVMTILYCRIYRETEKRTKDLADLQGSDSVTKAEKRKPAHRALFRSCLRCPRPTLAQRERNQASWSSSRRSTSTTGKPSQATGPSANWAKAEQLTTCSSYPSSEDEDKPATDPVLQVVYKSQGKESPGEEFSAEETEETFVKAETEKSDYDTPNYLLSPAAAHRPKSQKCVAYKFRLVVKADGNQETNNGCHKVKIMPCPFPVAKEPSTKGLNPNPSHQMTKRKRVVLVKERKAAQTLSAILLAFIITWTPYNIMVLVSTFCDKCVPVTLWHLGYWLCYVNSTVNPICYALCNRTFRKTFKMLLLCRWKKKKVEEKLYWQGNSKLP
Outline: (§1)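 [3H]NMS competition binding on intact CHO-hMxR cells in L15 medium with 1% BSA, 3 h at 22 ± 1 °C with gentle shaking. [3H]NMS was 0.2 nM (M1, M2, M3), 0.1 nM (M4) or 0.3 nM (M5). […] Cells were lysed in urea/acetic acid/Triton and counted by liquid scintillation. Ki from Cheng-Prusoff. Triplicates, ≥3 experiments.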

[2] = biological target: Muscarinic acetylcholine receptors; M1 & M2 (Homo sapiens) (UniProt P11229+P08172); experiment: Selectivity ratio of Ki for human muscarinic M1 receptor expressed in CHO-K9 cells to Ki for human muscarinic M2 receptor expressed in CHO-K9 cells
Outline: (§2)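 Ratio of mean Ki values. Each Ki came from an individual [3H]NMS competition experiment at the given CHO-hMxR subtype, converting IC50 to Ki by Cheng-Prusoff before averaging.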

[3] = biological target: Muscarinic acetylcholine receptor M2 and M5 (Homo sapiens) (UniProt P08172+P08912); experiment: Selectivity ratio of Ki for human muscarinic M5 receptor expressed in CHO-K9 cells to Ki for human muscarinic M2 receptor expressed in CHO-K9 cells; outline: as §2
[4] = biological target: Muscarinic acetylcholine receptors; M2 & M3 (Homo sapiens) (UniProt P20309+P08172); experiment: Selectivity ratio of Ki for human muscarinic M3 receptor expressed in CHO-K9 cells to Ki for human muscarinic M2 receptor expressed in CHO-K9 cells; outline: as §2
[5] = biological target: T2, Muscarinic acetylcholine receptor M4 (Homo sapiens, UniProt P08173); experiment: Displacement of [3H]-NMS from human muscarinic M4 receptor expressed in CHO-K9 cells after 3 hrs by microbeta2 scintillation counting method; outline: as §1
T2 sequence (P08173 whole entry): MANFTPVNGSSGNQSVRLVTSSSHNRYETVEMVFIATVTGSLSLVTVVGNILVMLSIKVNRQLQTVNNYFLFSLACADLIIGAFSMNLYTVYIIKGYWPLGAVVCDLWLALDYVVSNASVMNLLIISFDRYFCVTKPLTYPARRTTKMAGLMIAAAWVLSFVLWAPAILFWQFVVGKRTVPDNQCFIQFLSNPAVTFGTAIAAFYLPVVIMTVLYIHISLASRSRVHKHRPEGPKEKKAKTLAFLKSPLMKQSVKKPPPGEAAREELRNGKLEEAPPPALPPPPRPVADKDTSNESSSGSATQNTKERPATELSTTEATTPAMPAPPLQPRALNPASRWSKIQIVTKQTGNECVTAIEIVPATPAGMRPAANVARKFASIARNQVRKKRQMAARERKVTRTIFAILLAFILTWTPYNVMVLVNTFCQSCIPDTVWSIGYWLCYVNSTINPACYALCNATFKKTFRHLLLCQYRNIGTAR

[6] = biological target: Muscarinic acetylcholine receptor M2 and M4 (Homo sapiens) (UniProt P08173+P08172); experiment: Selectivity ratio of Ki for human muscarinic M4 receptor expressed in CHO-K9 cells to Ki for human muscarinic M2 receptor expressed in CHO-K9 cells; outline: as §2
[7] = biological target: T3, Muscarinic acetylcholine receptor M1 (Homo sapiens, UniProt P11229); experiment: Displacement of [3H]-NMS from human muscarinic M1 receptor expressed in CHO-K9 cells after 3 hrs by microbeta2 scintillation counting method; outline: as §1
T3 sequence (P11229 whole entry): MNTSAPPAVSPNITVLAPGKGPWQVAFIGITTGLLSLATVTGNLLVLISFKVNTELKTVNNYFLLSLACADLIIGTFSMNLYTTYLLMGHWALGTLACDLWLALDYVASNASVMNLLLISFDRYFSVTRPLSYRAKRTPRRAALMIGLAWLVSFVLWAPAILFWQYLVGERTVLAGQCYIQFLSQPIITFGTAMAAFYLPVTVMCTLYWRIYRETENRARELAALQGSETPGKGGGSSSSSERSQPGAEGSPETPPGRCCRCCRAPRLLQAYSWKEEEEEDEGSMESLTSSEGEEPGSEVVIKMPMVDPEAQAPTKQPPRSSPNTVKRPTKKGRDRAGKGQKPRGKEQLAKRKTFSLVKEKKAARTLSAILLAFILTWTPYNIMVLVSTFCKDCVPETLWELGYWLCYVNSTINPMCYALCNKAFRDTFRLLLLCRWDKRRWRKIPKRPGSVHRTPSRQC

[8] = biological target: T4, Muscarinic acetylcholine receptor M2 (Homo sapiens, UniProt P08172); experiment: Displacement of [3H]-NMS from human muscarinic M2 receptor expressed in CHO-K9 cells after 3 hrs by microbeta2 scintillation counting method; outline: as §1
T4 sequence (P08172 whole entry): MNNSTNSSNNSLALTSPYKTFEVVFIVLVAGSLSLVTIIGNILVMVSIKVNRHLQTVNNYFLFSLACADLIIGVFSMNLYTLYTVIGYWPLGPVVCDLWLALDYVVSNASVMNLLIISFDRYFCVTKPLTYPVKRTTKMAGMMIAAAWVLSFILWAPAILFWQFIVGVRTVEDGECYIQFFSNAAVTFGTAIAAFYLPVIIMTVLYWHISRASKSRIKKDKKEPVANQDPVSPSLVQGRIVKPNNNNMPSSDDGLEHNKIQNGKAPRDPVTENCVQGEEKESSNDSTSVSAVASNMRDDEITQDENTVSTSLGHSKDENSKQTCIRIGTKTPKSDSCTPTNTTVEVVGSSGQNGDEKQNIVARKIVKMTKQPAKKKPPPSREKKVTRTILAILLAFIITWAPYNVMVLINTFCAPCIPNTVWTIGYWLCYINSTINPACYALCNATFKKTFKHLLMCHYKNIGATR

[9] = biological target: Muscarinic acetylcholine receptor M3 (Homo sapiens, UniProt P20309); experiment: Displacement of [3H]-NMS from human muscarinic M3 receptor expressed in CHO-K9 cells after 3 hrs by microbeta2 scintillation counting method; outline: as §1
Chain of Muscarinic acetylcholine receptor M3 (P20309 whole entry): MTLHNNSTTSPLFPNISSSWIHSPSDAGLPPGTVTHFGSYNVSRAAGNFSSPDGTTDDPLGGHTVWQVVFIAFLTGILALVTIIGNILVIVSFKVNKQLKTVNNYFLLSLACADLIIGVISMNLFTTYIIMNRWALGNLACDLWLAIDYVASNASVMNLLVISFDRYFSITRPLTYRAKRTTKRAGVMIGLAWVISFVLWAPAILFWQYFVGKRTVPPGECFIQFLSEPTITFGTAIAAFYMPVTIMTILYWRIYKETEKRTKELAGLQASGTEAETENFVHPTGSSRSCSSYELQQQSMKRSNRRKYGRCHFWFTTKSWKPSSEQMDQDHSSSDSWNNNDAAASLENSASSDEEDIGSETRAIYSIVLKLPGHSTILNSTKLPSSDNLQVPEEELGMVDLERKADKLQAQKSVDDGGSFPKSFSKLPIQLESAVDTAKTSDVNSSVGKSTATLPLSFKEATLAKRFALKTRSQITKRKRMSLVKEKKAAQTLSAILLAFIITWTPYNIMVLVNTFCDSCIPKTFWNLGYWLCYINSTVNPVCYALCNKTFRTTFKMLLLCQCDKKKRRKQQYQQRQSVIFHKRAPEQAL

| Compound | Ki [1] | Ratio Ki [2] | Ratio Ki [3] | Ratio Ki [4] | Ki [5] | Ratio Ki [6] | Ki [7] | Ki [8] | Ki [9] |
| --- | --- | --- | --- | --- | --- | --- | --- | --- | --- |
| CC(=O)N[C@@H](CCCNC(=N)N)C(=O)N[C@@H](CCCCN)C(=O)NCCCCC1CCN(CC(=O)N2c3ccccc3NC(=O)c3ccccc32)CC1 | 501 nM | 6.5 | 39 | 400 | 257 nM | 17 | 95.5 nM | 12 nM | 5500 nM |
| CC(=O)N[C@@H](CCCCN)C(=O)N[C@@H](C)C(=O)N[C@@H](CCCNC(=N)N)C(=O)NCCCCC1CCN(CC(=O)N2c3ccccc3NC(=O)c3ccccc32)CC1 | 427 nM | 15 | 56 | 350 | 89.1 nM | 12 | 115 nM | 7.76 nM | 2690 nM |
| CC(=O)N[C@@H](CCCCN)C(=O)N[C@@H](Cc1ccc(O)cc1)C(=O)NCCN1CCN(CCCCC2CCN(CC(=O)N3c4ccccc4NC(=O)c4ccccc43)CC2)CC1 | 70.8 nM | 14 | 780 | 260 | 1.12 nM | 12 | 1.41 nM | 0.0794 nM | 27.5 nM |
| CC(=O)N[C@@H](Cc1ccc(O)cc1)C(=O)N[C@@H](CCCCN)C(=O)NCCN1CCN(CCCCC2CCN(CC(=O)N3c4ccccc4NC(=O)c4ccccc43)CC2)CC1 | 141 nM | 32 | 1900 | 220 | 0.912 nM | 13 | 2.14 nM | 0.0794 nM | 16.2 nM |
| CN1CC=C(c2nsnc2OCCCN2CCN(CCCCC3CCN(CC(=O)N4c5ccccc5NC(=O)c5ccccc54)CC3)CC2)CC1 | 33.9 nM | 20 | 230 | 180 | 2.57 nM | 35 | 1.45 nM | 0.0794 nM | 13.2 nM |
| CC(=O)N[C@@H](Cc1ccc(O)cc1)C(=O)N[C@@H](C)C(=O)N[C@@H](CCCCN)C(=O)NCCCCC1CCN(CC(=O)N2c3ccccc3NC(=O)c3ccccc32)CC1 | 209 nM | 19 | 23 | 550 | 57.5 nM | 5.9 | 178 nM | 9.33 nM | 5010 nM |
| CC(=O)N[C@@H](CCCNC(=N)N)C(=O)N[C@@H](CCCNC(=N)N)C(=O)NCCCCC1CCN(CC(=O)N2c3ccccc3NC(=O)c3ccccc32)CC1 | 162 nM | 12 | 97 | 710 | 29.5 nM | 19 | 20 nM | 1.7 nM | 955 nM |
| CCC(=O)NCc1cc(C(=O)NCCN2CCC(N3CCC(n4c(=O)[nH]c5ccccc54)CC3)CC2)cc(C(=O)NCCN2CCN(CCCCC3CCN(CC(=O)N4c5ccccc5NC(=O)c5ccccc54)CC3)CC2)c1 | – | 7.6 | 300 | 78 | – | 7.4 | – | – | – |
